Measurements: ChEMBL document CHEMBL3856288, “Amidate Prodrugs of Deoxythreosyl Nucleoside Phosphonates as Dual Inhibitors of HIV and HBV Replication” (J Med Chem, 2016)

Tests used:
[1] = Cytotoxicity against human MT4 cells assessed as decrease in cell viability after 5 days by MTT assay; assay type: toxicity, cell-based
[2] = Antiviral activity against HIV2 ROD infected in human MT4 cells assessed as protection against virus-induced cytopathic effect after 5 days by MTT assay; assay type: functional, cell-based, Human immunodeficiency virus type 2 (ISOLATE ROD); conditions: Human immunodeficiency virus 2, MT4, 120 h
Hepatitis B virus [3] = assay: Antiviral activity against HBV ayw1 infected in human HepG2(2.2.15) cells assessed as reduction in viral replication by measuring extracellular viral DNA copy number after 6 days by real-time qPCR method; assay type: functional, cell-based; conditions: ayw1, HepG2 2.2.15, 144 h
Method in brief: (§1)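 HepG2 2.2.15 cells (stable line carrying two copies of the HBV ayw1 genome) were seeded at 1.5 × 10^4 cells/well in DMEM with 2% FBS and G418. After 16−24 h, compound was added in triplicate, and medium plus compound was renewed on day 3. On day 6, supernatant was Pronase-treated and extracellular HBV DNA was quantified by TaqMan qPCR against an HBV DNA standard curve to give EC50/EC90. Cell viability was read by MTS uptake to give CC50.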

[4] = tested on: Human immunodeficiency virus 1; assay: Antiviral activity against HIV1 3B infected in human MT4 cells assessed as protection against virus-induced cytopathic effect after 5 days by MTT assay; assay type: functional, cell-based; conditions: Human immunodeficiency virus 1, 3B, MT4, 120 h
[5] = Cytotoxicity against human HepG2(2.2.15) cells assessed as reduction in cell viability by MTS assay; assay type: toxicity, cell-based; method in brief: as §1
[6] = tested on: Human immunodeficiency virus 1; assay: Antiviral activity against HIV1 3B infected in human MT2 cells assessed as protection against virus-induced cytopathic effect after 5 days by XTT assay; assay type: functional, cell-based; conditions: Human immunodeficiency virus 1, 3B, MT2, 120 h
[7] = Selectivity index, ratio of CC50 for human MT4 cells to EC50 for HIV2 ROD infected in human MT4 cells; assay type: toxicity, cell-based; conditions: read-out: Ratio CC50/EC50
[8] = Selectivity ratio of CC50 for human HepG2(2.2.15) cells to EC50 for reduction in HBV ayw1 extracellular DNA copy number; conditions: read-out: Ratio CC50/EC50
Method in brief: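 HepG2 2.2.15 cells (two HBV ayw1 genome copies), 1.5 × 10^4 cells/well in DMEM with 2% FBS and G418; compound dosed in triplicate and medium renewed on day 3. On day 6, Pronase-treated supernatant HBV DNA measured by TaqMan qPCR against a standard curve, giving EC50. MTS uptake gave CC50, and the ratio was calculated from these.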

[9] = Selectivity index, ratio of CC50 for human MT4 cells to EC50 for HIV1 3B infected in human MT4 cells; assay type: toxicity, cell-based; conditions: read-out: Ratio CC50/EC50
[10] = Drug level in acetone-d6/pH 7.6 Trizma buffer treated with 1'alpha-(Adenin-9-yl)-2'-deoxy-3'-O-{[N-(diisoamyl-L-aspartate)](phenoxy)methylphosphonoamidate}-L-threose assessed as baker's yeast carboxypeptidase Y-mediated compound formation at 1 mg after 3 hrs by RP-HPLC/mass spectra analysis; assay type: ADME; conditions: saccharomyces cerevisiae, in vitro, pH 7.6, 3 h
[11] = Drug level in pH 8 phosphate buffer treated with 1'alpha-(Adenin-9-yl)-2'-deoxy-3'-O-{[N-(diisoamyl-L-aspartate)](phenoxy)methylphosphonoamidate}-L-threose at 2 mg measured every 30 mins for 14 hrs by RP-HPLC/mass spectra analysis
[12] = Half life in human liver microsomes at 0.1 uM in presence of NADPH-regenerating system by HPLC MS/MS method; assay type: ADME
Method in brief: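 Pooled liver microsomes preincubated 10 min at 37 °C with NADPH-regenerating system (1 mM NADP, 5 mM G6P, 1 U/mL G6PDHase) in phosphate buffer pH 7.4, 3 mM MgCl2, 1 mM EDTA; compound added at 0.1 μM final; samples at 0, 15, 30, 45, 60 min quenched in acetonitrile/methanol, analysed by HPLC MS/MS.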

Hepatitis B virus [13] = assay: Antiviral activity against HBV ayw1 infected in human HepG2(2.2.15) cells assessed as reduction in viral replication by measuring intracellular viral DNA copy number after 6 days by real-time qPCR method; assay type: functional, cell-based; conditions: ayw1, HepG2 2.2.15, 144 h
Method in brief: (§2)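 The protocol was the same as the primary HepG2 2.2.15 assay (triplicate dosing, medium plus compound renewed on day 3, 6-day course). At the end, total intracellular DNA was isolated from the cells and HBV DNA copy number was measured by TaqMan qPCR to give EC50/EC90. CC50 came from MTS viability, and SI was taken as CC50/EC50.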

[14] = Selectivity ratio of CC50 for human HepG2(2.2.15) cells to EC50 for reduction in HBV ayw1 intracellular DNA copy number; assay type: ADME, cell-based; conditions: read-out: Ratio CC50/EC50; method in brief: as §2
[15] = Half life in human liver S9 fraction at 100 uM by HPLC-UV method; assay type: ADME, subcellular
Method in brief: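 Incubation started by adding human liver S9 fraction (4 mg/mL) at 37 °C; aliquots at 0, 10, 20, 30, 60 min quenched in acetonitrile, centrifuged, supernatant analysed by C18 HPLC with UV at 260 nm; parent peak area versus time 0 gave percent remaining and half-life.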

| Compound | EC50 (Hepatitis B virus [3]) [µM] | EC90 (Hepatitis B virus [3]) [µM] | Drug metabolism [10] | EC50 (Hepatitis B virus [13]) [µM] | EC90 (Hepatitis B virus [13]) [µM] | CC50 at 120 h [1] [µM] | EC50 [2] [µM] | EC50 [4] [µM] | CC50 [5] [µM] | EC50 [6] [µM] | selectivity ratio [7] | selectivity ratio [8] | selectivity ratio [9] | Drug metabolism [11] | half-life at 0.1 µM [12] [min] | selectivity ratio [14] | half-life at 100 µM [15] [min] |
| --- | --- | --- | --- | --- | --- | --- | --- | --- | --- | --- | --- | --- | --- | --- | --- | --- | --- |
| CC(C)OC(=O)[C@H](C)NP(=O)(CO[C@H]1CO[C@@H](n2ccc(N)nc2=O)C1)N[C@@H](C)C(=O)OC(C)C | > 100 | > 100 |  |  |  | ≥ 193 | > 193 | > 193 | > 100 |  |  |  |  |  |  |  |  |
| C[C@H](Cn1cnc2c(N)ncnc21)OCP(=O)(O)O [TENOFOVIR ANHYDROUS] |  |  |  |  |  |  |  |  |  | 5 |  |  |  |  |  |  |  |
| CC(C)CCOC(=O)C[C@H](NP(=O)(O)CO[C@H]1CO[C@@H](n2cnc3c(N)ncnc32)C1)C(=O)OCCC(C)C |  |  |  |  |  |  |  |  |  |  |  |  |  | Metabolite detected |  |  |  |
| CCCOC(=O)[C@H](Cc1ccccc1)NP(=O)(CO[C@H]1CO[C@@H](n2cnc3c(N)ncnc32)C1)N[C@@H](Cc1ccccc1)C(=O)OCCC | 0.01 | 4.2 |  | 0.03 | 6.37 | 1.12 | 0.002 | 0.0033 | > 10 |  | 570 | > 1000 | 347 |  | 7 | > 3330 | < 10 |
| Cc1cn([C@H]2C[C@@H](OCP(=O)(N[C@@H](C)C(=O)OC(C)C)Oc3ccccc3)CO2)c(=O)[nH]c1=O (stereo partly drawn) | 0.26 | > 10 |  |  |  | 127 | 0.424 | 0.565 | > 100 |  | 295 | > 38 | 223 |  |  |  |  |
| CC(C)OC(=O)[C@H](C)NP(=O)(CO[C@H]1CO[C@@H](n2cnc3c(N)ncnc32)C1)Oc1ccccc1 (stereo partly drawn) | 0.03 | > 10 |  |  |  | 61.8 | 0.0535 | 0.103 | > 10 |  | 1150 | > 333 | 597 |  | > 60 |  | > 60 |

The next lines start with results.

| EC50 (Hepatitis B virus [3]) [µM] | EC90 (Hepatitis B virus [3]) [µM] | Drug metabolism [10] | EC50 (Hepatitis B virus [13]) [µM] | EC90 (Hepatitis B virus [13]) [µM] | Compound | CC50 at 120 h [1] [µM] | EC50 [2] [µM] | EC50 [4] [µM] | CC50 [5] [µM] | EC50 [6] [µM] | selectivity ratio [7] | selectivity ratio [8] | selectivity ratio [9] | Drug metabolism [11] | half-life at 0.1 µM [12] [min] | selectivity ratio [14] | half-life at 100 µM [15] [min] |
| --- | --- | --- | --- | --- | --- | --- | --- | --- | --- | --- | --- | --- | --- | --- | --- | --- | --- |
| 79.6 | > 100 |  |  |  | Nc1ncnc2c1ncn2[C@@H]1OC[C@H](OCP(=O)(O)O)[C@H]1F | 262 | ≥ 214 | ≥ 222 | > 100 |  |  |  |  |  |  |  |  |
| > 100 | > 100 |  |  |  | Nc1ccn([C@H]2C[C@@H](OCP(=O)(O)O)CO2)c(=O)n1 | > 343 | > 343 | > 343 | > 100 |  |  |  |  |  |  |  |  |
| 40.2 |  |  |  |  | Cc1cn([C@H]2C[C@@H](OCP(=O)(O)O)CO2)c(=O)[nH]c1=O | 297 | 23.6 | 27.1 | > 100 |  | 13 | > 2.49 | 11 |  |  |  |  |
|  |  | Metabolite_Detected |  |  | CC(C)CCOC(=O)C[C@H](NP(=O)(O)CO[C@H]1CO[C@@H](n2cnc3c(N)ncnc32)C1)C(=O)O |  |  |  |  |  |  |  |  |  |  |  |  |
